Measured values: publication PMC5704914 (Biochemistry, 2017)

Tested on: α11.2 AAs 1506-1871
Assay: Yeast two-hybrid interaction of α-actinin-1 fragments with α11.2 C-terminus
Format: binding, rabbit
Conditions: α-actinin-1 prey in pGADT7; X-α-Gal
In short: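 Bait plasmids (α11.2 C-terminal fragments) and α-actinin-1 full-length or fragment prey (Gal4 activation domain, pGADT7) were co-transformed into Y2H Gold yeast. Co-transformants were selected on Leu−/Trp− plates with X-α-Gal, then colonies were replated onto Leu/Trp/His/Ade quadruple-dropout plates plus X-α-Gal to score interaction.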

B1: SR234EF: C-terminal four EF hands preceded by three spectrin repeats of α-actinin-1 (AAs 391-892) (protein)
chain: RLDHLAEKFRQKASIHEAWTDGKEAMLRQKDYETATLSEIKALLKKHEAFESDLAAHQDRVEQIAAIAQELNELDYYDSPSVNARCQKICDQWDNLGALTQKRREALERTEKLLETIDQLYLEYAKRAAPFNNWMEGAMEDLQDTFIVHTIEEIQGLTTAHEQFKATLPDADKERLAILGIHNEVSKIVQTYHVNMAGTNPYTTITPQEINGKWDHVRQLVPRRDQALTEEHARQQHNERLRKQFGAQANVIGPWIQTKMEEIGRISIEMHGTLEDQLSHLRQYEKSIVNYKPKIDQLEGDHQLIQEALIFDNKHTNYTMEHIRVGWEQLLTTIARTINEVENQILTRDAKGISQEQMNEFRASFNHFDRDHSGTLGPEEFKACLISLGYDIGNDPQGEAEFARIMSIVDPNRLGVVTFQAFIDFMSRETADTDTADQVMASFKILAGDKNYITMDELRRELPPDQAEYCIARMAPYTGPDSVPGALDYMSFSTALYGESDL
modifications: left off: Gal4 activation domain, end not stated, kept
interaction of α-actinin-1 polypeptide with α11.2 AAs 1506-1871 (Y2H): consistently strong interaction readouts
